For assay [1], the target named is Mitogen-activated protein kinase 8 (Homo sapiens) (UniProt P45983). In words: Inhibition of JNK1a1 at 1 uM. In outline: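 Single-point profiling in a panel of 108 kinases. Each selected inhibitor was tested at two concentrations, 0.1 and 1.0 micromolar. Values are reported as inhibition at each concentration.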
Assay [2] has as its target Hepatocyte growth factor receptor (Homo sapiens) (UniProt P08581). In words: Inhibition of Met at 1 uM. In outline:
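Single-point screen within a 108-kinase selectivity panel. Each kinase was tested with inhibitor at 0.1 and 1.0 micromolar, and activity was recorded as percent inhibition.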

The target of assay [3] is Insulin receptor (Homo sapiens) (UniProt P06213). Nature of the assay: Inhibition of IR at 1 uM; values are per cent of control.
The target in assay [4] is Vascular endothelial growth factor receptor 2 (Homo sapiens) (UniProt P35968). Nature of the assay: Inhibition of KDR at 1 uM; values are per cent of control.
Assay [5] concerns the target Macrophage colony-stimulating factor 1 receptor (Homo sapiens) (UniProt P07333). Nature of the assay: Inhibition of Fms at 0.1 uM; values are per cent of control.
Assay [6] deals with T1, Ephrin type-A receptor 1 (Homo sapiens) (UniProt P21709).
T1 sequence (whole entry): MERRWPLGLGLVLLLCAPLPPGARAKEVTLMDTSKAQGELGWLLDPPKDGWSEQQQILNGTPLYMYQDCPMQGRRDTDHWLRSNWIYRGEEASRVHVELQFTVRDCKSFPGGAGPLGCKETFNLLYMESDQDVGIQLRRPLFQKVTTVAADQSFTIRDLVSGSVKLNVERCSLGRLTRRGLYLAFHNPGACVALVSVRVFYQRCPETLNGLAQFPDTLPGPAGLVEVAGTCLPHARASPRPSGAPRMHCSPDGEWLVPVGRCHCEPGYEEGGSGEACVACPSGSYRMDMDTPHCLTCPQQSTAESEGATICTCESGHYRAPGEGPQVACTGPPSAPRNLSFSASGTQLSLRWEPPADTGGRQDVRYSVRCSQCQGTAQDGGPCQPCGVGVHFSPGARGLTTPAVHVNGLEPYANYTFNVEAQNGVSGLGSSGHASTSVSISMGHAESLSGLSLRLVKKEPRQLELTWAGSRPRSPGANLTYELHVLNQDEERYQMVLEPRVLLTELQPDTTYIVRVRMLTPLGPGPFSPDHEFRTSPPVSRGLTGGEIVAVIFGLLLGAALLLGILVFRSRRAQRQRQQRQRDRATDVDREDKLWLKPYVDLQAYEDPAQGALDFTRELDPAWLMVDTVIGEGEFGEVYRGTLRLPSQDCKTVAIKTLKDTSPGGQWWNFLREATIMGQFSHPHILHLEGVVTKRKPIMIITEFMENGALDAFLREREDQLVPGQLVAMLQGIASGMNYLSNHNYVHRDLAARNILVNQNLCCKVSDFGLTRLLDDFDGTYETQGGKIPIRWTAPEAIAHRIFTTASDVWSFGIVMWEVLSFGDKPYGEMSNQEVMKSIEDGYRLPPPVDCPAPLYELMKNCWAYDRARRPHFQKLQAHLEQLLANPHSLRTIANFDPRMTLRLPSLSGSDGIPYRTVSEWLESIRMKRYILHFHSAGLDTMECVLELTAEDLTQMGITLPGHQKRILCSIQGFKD
In words: Inhibition of EphA1 at 1 uM; values are per cent of control.

The target of assay [7] is Insulin-like growth factor 1 receptor (Homo sapiens) (UniProt P08069). Nature of the assay: Inhibition of IGF1R at 1 uM; values are per cent of control.
Chain of Insulin-like growth factor 1 receptor (Homo sapiens) (P08069 31-736 limits assumed): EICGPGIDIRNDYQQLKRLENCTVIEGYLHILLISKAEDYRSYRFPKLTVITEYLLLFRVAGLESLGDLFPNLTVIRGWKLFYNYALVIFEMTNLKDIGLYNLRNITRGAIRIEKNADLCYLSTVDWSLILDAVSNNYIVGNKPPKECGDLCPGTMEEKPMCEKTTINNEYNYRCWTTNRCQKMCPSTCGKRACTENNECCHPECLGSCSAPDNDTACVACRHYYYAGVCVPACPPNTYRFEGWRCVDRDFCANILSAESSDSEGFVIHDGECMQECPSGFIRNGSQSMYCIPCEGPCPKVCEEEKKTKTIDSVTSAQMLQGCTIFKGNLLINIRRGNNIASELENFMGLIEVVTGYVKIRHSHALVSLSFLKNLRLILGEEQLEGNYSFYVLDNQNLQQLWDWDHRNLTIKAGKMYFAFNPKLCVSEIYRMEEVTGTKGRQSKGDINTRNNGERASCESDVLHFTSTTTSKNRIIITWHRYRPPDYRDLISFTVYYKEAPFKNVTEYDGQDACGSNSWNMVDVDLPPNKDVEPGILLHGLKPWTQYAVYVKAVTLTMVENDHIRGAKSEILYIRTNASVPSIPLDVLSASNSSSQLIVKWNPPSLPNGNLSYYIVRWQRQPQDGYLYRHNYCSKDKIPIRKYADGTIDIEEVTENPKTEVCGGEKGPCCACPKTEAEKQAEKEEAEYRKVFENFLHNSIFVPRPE
Chain of Insulin-like growth factor 1 receptor (Homo sapiens) (P08069 741-1367 limits assumed): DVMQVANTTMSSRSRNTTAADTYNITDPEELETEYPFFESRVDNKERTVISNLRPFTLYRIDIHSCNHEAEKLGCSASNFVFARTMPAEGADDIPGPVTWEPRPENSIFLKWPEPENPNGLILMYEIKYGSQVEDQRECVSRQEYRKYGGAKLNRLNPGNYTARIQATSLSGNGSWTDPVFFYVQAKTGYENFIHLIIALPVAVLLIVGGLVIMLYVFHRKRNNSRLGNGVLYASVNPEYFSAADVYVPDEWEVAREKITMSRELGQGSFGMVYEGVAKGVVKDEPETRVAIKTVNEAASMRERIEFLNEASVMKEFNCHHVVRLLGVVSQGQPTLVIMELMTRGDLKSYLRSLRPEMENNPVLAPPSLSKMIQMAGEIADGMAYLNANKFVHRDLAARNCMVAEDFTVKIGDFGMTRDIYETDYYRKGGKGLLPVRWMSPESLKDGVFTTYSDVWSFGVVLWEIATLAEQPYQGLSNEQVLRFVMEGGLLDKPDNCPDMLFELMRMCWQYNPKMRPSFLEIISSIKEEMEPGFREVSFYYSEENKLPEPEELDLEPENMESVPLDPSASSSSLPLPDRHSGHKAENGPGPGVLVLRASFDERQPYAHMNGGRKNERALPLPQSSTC
Assay [8] concerns the target Serine/threonine-protein kinase pim-1 (Homo sapiens) (UniProt P11309). Nature of the assay: Inhibition of Pim-1 at 1 uM; values are per cent of control.
Assay [9] concerns the target Epidermal growth factor receptor (Homo sapiens) (UniProt P00533). Nature of the assay: Inhibition of EGFR at 0.1 uM; values are per cent of control.
Assay [10] addresses T2, Calcium/calmodulin-dependent protein kinase type IV (Homo sapiens) (UniProt Q16566).
T2 sequence (whole entry): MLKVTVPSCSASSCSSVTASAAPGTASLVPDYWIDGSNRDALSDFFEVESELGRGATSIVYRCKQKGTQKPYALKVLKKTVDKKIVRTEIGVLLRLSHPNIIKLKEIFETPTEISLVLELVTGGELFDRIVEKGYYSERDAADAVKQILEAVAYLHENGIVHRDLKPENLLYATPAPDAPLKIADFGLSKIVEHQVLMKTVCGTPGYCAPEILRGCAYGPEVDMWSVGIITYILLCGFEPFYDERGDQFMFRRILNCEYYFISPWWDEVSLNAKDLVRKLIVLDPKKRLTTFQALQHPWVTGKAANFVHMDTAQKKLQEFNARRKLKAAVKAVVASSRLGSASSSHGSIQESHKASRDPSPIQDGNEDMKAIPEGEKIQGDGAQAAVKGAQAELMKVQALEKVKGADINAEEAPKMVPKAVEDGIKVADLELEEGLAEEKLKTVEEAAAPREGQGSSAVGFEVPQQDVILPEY
In words: Inhibition of CaMK4 at 0.1 uM; values are per cent of control.

The target of assay [11] is Insulin-like growth factor 1 receptor (Homo sapiens) (UniProt P08069). In words: Inhibition of IGF1R at 0.1 uM; values are per cent of control.
Assay [12] addresses LIM domain kinase 1 (Homo sapiens) (UniProt P53667). In words: Inhibition of LIMK1 at 0.1 uM; values are per cent of control.
Assay [13] has as its target Serine/threonine-protein kinase pim-2 (Homo sapiens) (UniProt Q9P1W9). Nature of the assay: Inhibition of Pim-2 at 0.1 uM; values are per cent of control.

What is called inhibition is the relative decrease from the control value, in per cent. A lower inhibition goes with little suppression.

Chain of Macrophage colony-stimulating factor 1 receptor (Homo sapiens) (P07333 whole entry): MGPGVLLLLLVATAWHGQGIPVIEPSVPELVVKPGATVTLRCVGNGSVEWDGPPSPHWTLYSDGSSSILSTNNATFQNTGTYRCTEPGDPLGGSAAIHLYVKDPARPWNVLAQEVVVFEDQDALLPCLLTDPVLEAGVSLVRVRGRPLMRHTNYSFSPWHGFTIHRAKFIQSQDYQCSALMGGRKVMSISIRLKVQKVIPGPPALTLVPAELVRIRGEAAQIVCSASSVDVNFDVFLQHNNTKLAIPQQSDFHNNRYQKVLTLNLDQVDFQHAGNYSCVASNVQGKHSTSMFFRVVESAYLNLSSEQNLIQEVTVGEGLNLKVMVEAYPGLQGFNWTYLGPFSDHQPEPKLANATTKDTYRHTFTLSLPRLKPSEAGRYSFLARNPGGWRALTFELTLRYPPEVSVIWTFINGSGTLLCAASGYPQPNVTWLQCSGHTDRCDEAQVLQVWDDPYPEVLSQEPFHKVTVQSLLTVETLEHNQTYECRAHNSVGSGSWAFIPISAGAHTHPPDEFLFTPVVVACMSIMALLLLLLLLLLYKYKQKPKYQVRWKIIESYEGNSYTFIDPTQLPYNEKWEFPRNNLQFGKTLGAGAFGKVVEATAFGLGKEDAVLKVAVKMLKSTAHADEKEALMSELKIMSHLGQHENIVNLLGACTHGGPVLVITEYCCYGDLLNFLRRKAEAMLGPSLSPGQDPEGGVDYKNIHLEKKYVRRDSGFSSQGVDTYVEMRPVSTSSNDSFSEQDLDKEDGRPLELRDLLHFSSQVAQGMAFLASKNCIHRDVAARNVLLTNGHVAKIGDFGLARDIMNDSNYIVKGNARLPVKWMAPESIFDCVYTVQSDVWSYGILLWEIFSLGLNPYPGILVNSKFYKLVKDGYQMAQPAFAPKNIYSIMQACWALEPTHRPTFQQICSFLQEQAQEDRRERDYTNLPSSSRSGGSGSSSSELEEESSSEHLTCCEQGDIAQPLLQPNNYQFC
Chain of Serine/threonine-protein kinase pim-2 (Homo sapiens) (Q9P1W9 whole entry, looked up): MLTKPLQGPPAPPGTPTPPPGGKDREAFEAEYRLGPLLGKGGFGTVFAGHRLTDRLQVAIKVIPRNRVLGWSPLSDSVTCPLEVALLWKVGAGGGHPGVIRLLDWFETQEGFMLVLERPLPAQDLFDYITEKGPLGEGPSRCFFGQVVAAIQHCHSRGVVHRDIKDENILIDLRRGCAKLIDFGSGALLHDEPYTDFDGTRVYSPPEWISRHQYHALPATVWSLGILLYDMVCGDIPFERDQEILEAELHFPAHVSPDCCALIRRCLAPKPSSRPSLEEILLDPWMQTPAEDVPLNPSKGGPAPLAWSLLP
Chain of Mitogen-activated protein kinase 8 (Homo sapiens) (P45983 whole entry): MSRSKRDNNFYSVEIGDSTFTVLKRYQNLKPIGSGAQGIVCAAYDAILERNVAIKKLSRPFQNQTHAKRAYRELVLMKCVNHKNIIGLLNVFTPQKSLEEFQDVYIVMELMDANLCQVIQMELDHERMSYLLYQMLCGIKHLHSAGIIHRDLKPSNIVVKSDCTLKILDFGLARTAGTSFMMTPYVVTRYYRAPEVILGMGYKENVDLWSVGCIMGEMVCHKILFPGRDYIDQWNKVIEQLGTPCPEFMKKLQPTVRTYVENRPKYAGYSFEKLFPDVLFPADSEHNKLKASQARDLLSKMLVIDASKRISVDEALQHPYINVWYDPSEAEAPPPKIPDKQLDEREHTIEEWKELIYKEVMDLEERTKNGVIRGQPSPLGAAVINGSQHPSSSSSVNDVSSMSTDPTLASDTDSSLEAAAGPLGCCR
Chain of Serine/threonine-protein kinase pim-1 (Homo sapiens) (P11309 whole entry, looked up): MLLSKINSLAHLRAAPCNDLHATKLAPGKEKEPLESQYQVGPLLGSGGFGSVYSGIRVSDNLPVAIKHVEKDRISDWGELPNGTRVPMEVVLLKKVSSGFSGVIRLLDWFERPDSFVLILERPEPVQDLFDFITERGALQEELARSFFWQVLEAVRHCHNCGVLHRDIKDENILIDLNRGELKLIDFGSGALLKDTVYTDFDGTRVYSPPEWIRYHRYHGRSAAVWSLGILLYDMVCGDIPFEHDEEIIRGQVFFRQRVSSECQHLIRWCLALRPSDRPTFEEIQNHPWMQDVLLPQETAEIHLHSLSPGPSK
Chain of Hepatocyte growth factor receptor (Homo sapiens) (P08581 whole entry): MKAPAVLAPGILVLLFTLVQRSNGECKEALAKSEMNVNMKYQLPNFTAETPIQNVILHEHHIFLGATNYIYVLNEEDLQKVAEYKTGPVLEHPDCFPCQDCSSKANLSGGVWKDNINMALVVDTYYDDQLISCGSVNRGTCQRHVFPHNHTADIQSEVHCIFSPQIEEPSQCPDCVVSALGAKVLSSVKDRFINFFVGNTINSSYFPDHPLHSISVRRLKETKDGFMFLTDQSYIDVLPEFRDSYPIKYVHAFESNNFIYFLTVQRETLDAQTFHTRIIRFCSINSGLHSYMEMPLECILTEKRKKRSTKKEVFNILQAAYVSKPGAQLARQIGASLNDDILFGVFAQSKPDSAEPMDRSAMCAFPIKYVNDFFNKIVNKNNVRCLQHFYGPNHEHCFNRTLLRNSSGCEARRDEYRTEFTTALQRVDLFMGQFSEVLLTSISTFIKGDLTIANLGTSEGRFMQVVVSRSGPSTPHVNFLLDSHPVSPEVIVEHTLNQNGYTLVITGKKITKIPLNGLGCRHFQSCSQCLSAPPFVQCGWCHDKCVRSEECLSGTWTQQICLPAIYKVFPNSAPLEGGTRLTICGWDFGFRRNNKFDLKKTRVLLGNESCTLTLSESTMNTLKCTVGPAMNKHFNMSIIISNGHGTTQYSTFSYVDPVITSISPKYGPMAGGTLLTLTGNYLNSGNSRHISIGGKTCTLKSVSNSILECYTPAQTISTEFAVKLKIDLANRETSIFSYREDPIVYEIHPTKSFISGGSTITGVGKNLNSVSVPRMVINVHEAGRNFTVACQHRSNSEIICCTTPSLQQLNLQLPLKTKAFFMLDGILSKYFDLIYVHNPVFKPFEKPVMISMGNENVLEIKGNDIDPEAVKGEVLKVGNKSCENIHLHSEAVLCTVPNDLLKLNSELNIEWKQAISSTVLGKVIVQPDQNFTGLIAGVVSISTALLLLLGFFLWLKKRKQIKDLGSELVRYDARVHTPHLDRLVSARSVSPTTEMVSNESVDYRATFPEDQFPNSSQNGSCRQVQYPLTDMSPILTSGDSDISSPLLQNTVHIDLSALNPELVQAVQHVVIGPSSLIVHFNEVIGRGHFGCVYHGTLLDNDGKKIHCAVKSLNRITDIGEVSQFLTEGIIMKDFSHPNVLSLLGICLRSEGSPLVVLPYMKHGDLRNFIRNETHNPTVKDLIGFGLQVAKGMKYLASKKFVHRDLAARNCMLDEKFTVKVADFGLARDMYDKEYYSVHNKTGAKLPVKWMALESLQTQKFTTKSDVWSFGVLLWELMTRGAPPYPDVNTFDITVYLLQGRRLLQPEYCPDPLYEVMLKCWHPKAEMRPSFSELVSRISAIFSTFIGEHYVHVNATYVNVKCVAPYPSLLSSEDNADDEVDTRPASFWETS

Take `Cc1ccc2cc(-c3n[nH]c4ccc(NC5CCNC5)cc34)[nH]c2c1` (stereo unspecified): the inhibition came out at 73% in [1] and 6% in assay [2]. Also, the residual activity in [3] was found to be 66%; in [4] it was 5%; in assay [5], 57%; in assay [6], 5%; in assay [7], 36%; in [8], 91%. The residual activity in assay [9] worked out at 94%; in assay [10], 74%; in assay [11], 98%; in [12], 37%; in [13] it was 99%.
Consider `Cc1ccc2cc(-c3n[nH]c4ccc(NC5CCN(Cc6ccccc6)CC5)cc34)[nH]c2c1`, for which the inhibition was 76% in assay [1] and 28% in [2]. Besides, the residual activity in assay [3] worked out at 60%; in assay [4], 21%; in assay [5], 60%; in [6] it was 12%; in assay [7] it was 16%; in assay [8], 93%. Further, the residual activity in assay [9] worked out at 28%; in assay [10] it was 109%; in [11], 52%; in [12] it was 98%; in assay [13], 98%.

The record behind these values is ChEMBL document CHEMBL1681705, “Optimisation of ITK inhibitors through successive iterative design cycles” (Bioorg Med Chem Lett, 2011).
